Assay results as given in ChEMBL document CHEMBL3877303 (J Med Chem, 2017).
Values belong to the molecule of their own block, whether it stands above or below them. Active and inactive are the calls of the source. No cut-off for these calls is given here.

Legend:
[1] = target: T1, Mast/stem cell growth factor receptor Kit (Homo sapiens, UniProt P10721); details: 1 uM
[2] = target: T1, Mast/stem cell growth factor receptor Kit; details: 1 uM; remark: listed apart in the source
[3] = Cell cycle arrest in human GIST882 cells assessed as accumulation at G0/G1 phase at 1 uM after 48 hrs by propidium iodide/RNase staining based flow cytometry; format: functional
Outline: (§1)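 Cells were exposed to serially diluted compound, then fixed in cold 70% ethanol overnight at -20 °C. They were stained with PI/RNase buffer for DNA-content cell-cycle analysis.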

[4] = target: T1, Mast/stem cell growth factor receptor Kit; details: GISTT1, 1 uM
[5] = target: T1, Mast/stem cell growth factor receptor Kit; details: 1 uM; remark: listed apart in the source
[6] = target: T1, Mast/stem cell growth factor receptor Kit; details: GISTT1, 1 uM; remark: listed apart in the source
[7] = target: T1, Mast/stem cell growth factor receptor Kit; details: GISTT1, 1 uM; remark: listed apart in the source
[8] = system: Mast/stem cell growth factor receptor Kit (Homo sapiens), P10721 [V559D,T670I]; test: Inhibition of Tel-fused c-KIT T670I/V559D double mutant (unknown origin) expressed in BAF3 cells assessed as growth inhibition measured after 72 hrs by CellTiter-Glo or CCK8 assay; format: cell-based
Sequence of Mast/stem cell growth factor receptor Kit (Homo sapiens), P10721 [V559D,T670I] (P10721 whole entry V559D/T670I, the tested form may be a part): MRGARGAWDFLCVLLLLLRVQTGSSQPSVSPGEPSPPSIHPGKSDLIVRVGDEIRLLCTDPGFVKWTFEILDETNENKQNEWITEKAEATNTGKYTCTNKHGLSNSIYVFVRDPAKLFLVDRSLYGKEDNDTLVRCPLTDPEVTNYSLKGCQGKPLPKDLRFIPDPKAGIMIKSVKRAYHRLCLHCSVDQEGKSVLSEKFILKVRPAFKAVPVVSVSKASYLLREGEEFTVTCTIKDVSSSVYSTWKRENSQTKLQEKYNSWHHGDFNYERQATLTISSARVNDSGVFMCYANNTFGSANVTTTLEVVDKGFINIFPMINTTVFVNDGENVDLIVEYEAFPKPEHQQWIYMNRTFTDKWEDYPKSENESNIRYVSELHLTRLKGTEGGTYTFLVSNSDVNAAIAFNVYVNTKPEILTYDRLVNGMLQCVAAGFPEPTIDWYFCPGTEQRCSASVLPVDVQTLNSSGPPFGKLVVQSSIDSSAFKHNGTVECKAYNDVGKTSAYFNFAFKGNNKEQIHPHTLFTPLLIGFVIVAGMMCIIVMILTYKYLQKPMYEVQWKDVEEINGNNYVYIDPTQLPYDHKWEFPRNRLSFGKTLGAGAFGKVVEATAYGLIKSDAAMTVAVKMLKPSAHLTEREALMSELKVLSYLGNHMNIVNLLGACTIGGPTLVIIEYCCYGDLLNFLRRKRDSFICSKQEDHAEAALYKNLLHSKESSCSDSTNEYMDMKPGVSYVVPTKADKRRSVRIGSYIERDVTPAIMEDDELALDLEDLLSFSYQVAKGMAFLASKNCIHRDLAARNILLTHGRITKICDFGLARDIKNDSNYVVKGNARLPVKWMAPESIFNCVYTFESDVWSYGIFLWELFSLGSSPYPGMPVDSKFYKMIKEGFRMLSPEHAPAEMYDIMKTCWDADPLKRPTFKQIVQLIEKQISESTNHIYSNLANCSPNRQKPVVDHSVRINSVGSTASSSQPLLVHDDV
Outline: (§2)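 BaF3 lines were made by retroviral transduction with kinase-fusion MSCV vectors packaged in HEK293T cells. Cells were selected with puromycin for 48 h, then selected again without IL-3 so growth depends on the introduced kinase. […] They were seeded at 1 to 2.5×10^4 cells/mL with compound dilutions and incubated 72 h. Viability was read by CellTiter-Glo luminescence or CCK-8 absorbance (450/655 nm), normalized to DMSO control; GI50 was curve-fitted from triplicate tests.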

[9] = target: T1, Mast/stem cell growth factor receptor Kit; test: Inhibition of c-KIT mediated signaling pathways assessed as reduction in S6 phosphorylation at S235/236 in human GIST882 cells at 0.03 to 10 uM measured after 2 hrs by immunoblotting; format: cell-based
Outline: (§3)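 After an ice-cold PBS wash, cells were lysed in RIPA buffer (50 mM Tris pH 8.0) with protease and phosphatase inhibitors, and protein was quantified by BCA. Lysates were run on SDS-PAGE, transferred to PVDF and blocked in 5% milk/TBST. Phospho- and total proteins were probed by immunoblot with ECL detection; β-actin served as loading control.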

BaF3 [10] = test: Inhibition of BCR/ABL p210 fusion protein H369P mutant (unknown origin) expressed in BAF3 cells assessed as growth inhibition measured after 72 hrs by CellTiter-Glo or CCK8 assay; format: cell-based; details: Homo sapiens
Outline: as §2

[11] = target: T2, BCR/ABL p210 fusion protein (Homo sapiens, UniProt A1Z199); test: Inhibition of BCR/ABL p210 fusion protein mediated signaling pathways assessed as reduction in ERK phosphorylation at T202/Y204 in human KU812 cells at 0.01 to 3 uM measured after 2 hrs by immunoblotting; format: cell-based
T2 sequence (A1Z199 1-97): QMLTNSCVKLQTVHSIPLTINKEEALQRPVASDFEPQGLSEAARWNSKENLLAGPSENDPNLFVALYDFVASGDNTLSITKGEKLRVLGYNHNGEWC
Outline: as §3

[12] = target: T2, BCR/ABL p210 fusion protein; test: Inhibition of BCR/ABL p210 fusion protein mediated signaling pathways assessed as reduction in CrkL phosphorylation at Y207 in human MEG01 cells at 0.01 to 3 uM measured after 2 hrs by immunoblotting; format: cell-based; details: MEG-01
Outline: as §3

[13] = target: Macrophage colony-stimulating factor 1 receptor (Homo sapiens, UniProt P07333); details: BaF3
Sequence of Macrophage colony-stimulating factor 1 receptor (P07333 whole entry): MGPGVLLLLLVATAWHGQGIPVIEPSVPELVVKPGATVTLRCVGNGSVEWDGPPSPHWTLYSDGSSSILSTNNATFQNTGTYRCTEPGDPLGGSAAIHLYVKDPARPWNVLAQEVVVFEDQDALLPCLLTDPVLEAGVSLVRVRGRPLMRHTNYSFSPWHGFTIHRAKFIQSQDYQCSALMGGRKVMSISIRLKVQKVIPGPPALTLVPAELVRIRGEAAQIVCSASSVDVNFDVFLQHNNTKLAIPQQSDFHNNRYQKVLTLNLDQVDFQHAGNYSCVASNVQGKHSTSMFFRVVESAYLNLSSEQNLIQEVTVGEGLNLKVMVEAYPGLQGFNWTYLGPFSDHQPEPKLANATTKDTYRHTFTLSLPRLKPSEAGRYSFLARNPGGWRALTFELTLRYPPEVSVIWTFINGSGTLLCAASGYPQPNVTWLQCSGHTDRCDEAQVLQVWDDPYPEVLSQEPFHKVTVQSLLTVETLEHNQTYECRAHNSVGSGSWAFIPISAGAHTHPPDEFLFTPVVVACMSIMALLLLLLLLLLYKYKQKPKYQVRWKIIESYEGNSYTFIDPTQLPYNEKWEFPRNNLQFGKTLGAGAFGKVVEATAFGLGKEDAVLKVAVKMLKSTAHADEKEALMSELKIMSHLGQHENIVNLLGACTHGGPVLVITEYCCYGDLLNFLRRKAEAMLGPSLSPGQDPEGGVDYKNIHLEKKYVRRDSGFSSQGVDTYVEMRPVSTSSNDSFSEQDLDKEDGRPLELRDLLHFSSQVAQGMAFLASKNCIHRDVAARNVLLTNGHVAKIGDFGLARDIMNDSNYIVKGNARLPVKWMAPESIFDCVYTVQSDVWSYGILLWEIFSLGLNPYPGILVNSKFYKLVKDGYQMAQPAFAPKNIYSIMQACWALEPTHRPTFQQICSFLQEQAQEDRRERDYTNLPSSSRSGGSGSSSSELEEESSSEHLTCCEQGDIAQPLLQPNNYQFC

[14] = Cell cycle arrest in human GIST882 cells assessed as accumulation at G0/G1 phase at 0.3 uM after 48 hrs by propidium iodide/RNase staining based flow cytometry; format: functional
Outline: as §1

BaF3 [15] = test: Inhibition of BCR/ABL p210 fusion protein F317I mutant (unknown origin) expressed in BAF3 cells assessed as growth inhibition measured after 72 hrs by CellTiter-Glo or CCK8 assay; format: cell-based; details: Homo sapiens
Outline: as §2

K562 = test: Induction of apoptosis in human K562 cells assessed as increase in cleaved caspase-3 level at 0.1 to 3 uM by Western blot analysis; format: functional, cell-based
Outline: (§4)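 Cells were treated with DMSO or serially diluted compound for the indicated periods. They were washed in ice-cold PBS and lysed in RIPA buffer with protease/phosphatase inhibitors, and protein was quantified by BCA. Lysates were resolved by SDS-PAGE, transferred to PVDF and blocked in 5% milk/TBST. Blots were probed for PARP and caspase-3, with β-actin as loading control, and detected by ECL.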

[16] = AUC (0 to t) in Sprague-Dawley rat at 1 mg/kg, iv; format: ADME, organism-based; details: in vivo
Outline: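 Male Sprague-Dawley rats aged six to eight weeks were fasted overnight and then dosed iv or orally. Blood (~0.2 mL) was drawn from the jugular vein into heparin and kept on ice. Sampling was at 1 min to 8 h for iv and 5 min to 24 h for oral. Plasma was separated by centrifugation at 2-8 °C and stored at -80 °C until analysis.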

[17] = target: T2, BCR/ABL p210 fusion protein; test: Inhibition of BCR/ABL p210 fusion protein autophosphorylation at Y245 in human […] cells at 0.01 to 3 uM measured after 2 hrs by immunoblotting; format: cell-based
Outline: as §3

[18] = target: T1, Mast/stem cell growth factor receptor Kit; test: Inhibition of c-KIT autophosphorylation at Y823 in human GISTT1 cells at 0.03 to 10 uM measured after 2 hrs by immunoblotting; format: cell-based
Outline: as §3

[19] = Antiproliferative activity against human MEG01 cells measured after 72 hrs by CellTiter-Glo or CCK8 assay; format: functional; details: MEG-01, 72 h
GIST882 = test: Induction of apoptosis in human GIST882 cells assessed as cleavage of PARP at 0.1 to 3 uM by Western blot analysis; format: functional, cell-based
Outline: as §4

[20] = target: T1, Mast/stem cell growth factor receptor Kit; test: Inhibition of c-KIT mediated signaling pathways assessed as reduction in Stat3/5 phosphorylation at Y705/Y694 in human GISTT1 cells at 0.03 to 10 uM measured after 2 hrs by immunoblotting; format: cell-based
Outline: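 GIST-T1 cells treated with DMSO or serially diluted compound for 2 h. Cells lysed in RIPA buffer with protease/phosphatase inhibitors, protein quantified by BCA, SDS-PAGE, PVDF transfer, milk block, primary/secondary antibodies, ECL detection; beta-actin loading control.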

[21] = target: Tyrosine-protein kinase Lck (Homo sapiens, UniProt P06239); test: Inhibition of recombinant C-terminal His-tagged human LCK cytoplasmic domain expressed in baculovirus expression system assessed as residual activity at 1 uM measured after 1 hr by FRET based Z'Lyte assay relative to control
Sequence of Tyrosine-protein kinase Lck (P06239 2-509 limits assumed): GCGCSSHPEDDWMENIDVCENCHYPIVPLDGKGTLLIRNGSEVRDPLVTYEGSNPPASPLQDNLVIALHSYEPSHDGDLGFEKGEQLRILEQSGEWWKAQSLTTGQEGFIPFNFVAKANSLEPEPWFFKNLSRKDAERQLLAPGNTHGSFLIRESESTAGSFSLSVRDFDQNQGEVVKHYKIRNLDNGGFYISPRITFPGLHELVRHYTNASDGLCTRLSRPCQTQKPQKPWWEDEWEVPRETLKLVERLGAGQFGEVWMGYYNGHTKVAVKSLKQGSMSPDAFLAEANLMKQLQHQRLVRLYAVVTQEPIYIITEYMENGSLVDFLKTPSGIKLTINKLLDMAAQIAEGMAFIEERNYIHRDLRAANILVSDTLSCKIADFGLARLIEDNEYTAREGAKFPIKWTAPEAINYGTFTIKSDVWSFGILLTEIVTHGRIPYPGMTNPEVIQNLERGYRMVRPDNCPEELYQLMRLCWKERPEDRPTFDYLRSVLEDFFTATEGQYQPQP

BaF3 [22] = test: Inhibition of BCR/ABL p210 fusion protein Y253H mutant (unknown origin) expressed in BAF3 cells assessed as growth inhibition measured after 72 hrs by CellTiter-Glo or CCK8 assay; format: cell-based; details: Homo sapiens
Outline: as §2

[23] = target: Platelet-derived growth factor receptor beta (Homo sapiens, UniProt P09619); test: Inhibition of recombinant His-tagged human PDGFR-beta cytoplasmic domain (558 to 1106 residues) expressed in baculovirus expression system measured after 1 hr by FRET based Z'Lyte assay
Sequence of Platelet-derived growth factor receptor beta (P09619 whole entry, the tested form may be a part): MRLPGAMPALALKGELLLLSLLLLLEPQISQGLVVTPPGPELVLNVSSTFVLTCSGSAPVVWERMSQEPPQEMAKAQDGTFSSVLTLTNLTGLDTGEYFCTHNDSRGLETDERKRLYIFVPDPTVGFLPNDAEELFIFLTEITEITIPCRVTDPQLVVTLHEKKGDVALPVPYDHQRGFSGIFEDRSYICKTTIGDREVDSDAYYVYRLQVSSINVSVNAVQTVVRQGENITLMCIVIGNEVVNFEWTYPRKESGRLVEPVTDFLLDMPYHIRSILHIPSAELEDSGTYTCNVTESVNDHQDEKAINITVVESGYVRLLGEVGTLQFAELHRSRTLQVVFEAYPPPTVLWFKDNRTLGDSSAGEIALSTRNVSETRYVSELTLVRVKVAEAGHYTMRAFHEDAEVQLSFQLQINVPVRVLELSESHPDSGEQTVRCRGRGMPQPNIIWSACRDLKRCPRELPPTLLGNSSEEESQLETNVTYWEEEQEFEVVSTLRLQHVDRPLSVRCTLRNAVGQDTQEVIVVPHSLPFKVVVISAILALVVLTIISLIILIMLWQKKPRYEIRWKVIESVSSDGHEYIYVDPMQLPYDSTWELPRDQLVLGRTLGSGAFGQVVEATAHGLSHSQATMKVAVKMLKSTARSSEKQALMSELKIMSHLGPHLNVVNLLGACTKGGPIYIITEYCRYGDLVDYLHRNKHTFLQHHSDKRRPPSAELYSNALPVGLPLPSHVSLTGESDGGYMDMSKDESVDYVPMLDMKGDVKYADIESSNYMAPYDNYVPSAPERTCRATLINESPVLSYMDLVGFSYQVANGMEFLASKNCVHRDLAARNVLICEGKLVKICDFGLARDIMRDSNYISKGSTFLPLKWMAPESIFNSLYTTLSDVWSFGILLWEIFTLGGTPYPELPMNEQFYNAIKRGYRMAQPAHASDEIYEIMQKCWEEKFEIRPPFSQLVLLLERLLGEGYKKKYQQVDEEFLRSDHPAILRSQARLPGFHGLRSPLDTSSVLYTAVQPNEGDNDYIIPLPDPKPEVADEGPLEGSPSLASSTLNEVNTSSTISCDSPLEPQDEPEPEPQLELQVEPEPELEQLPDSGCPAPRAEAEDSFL
Outline: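 Z'-LYTE FRET biochemical kinase assay run by Invitrogen on selected kinases identified from binding profiling; IC50 from dose-response.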

T1 sequence (P10721 whole entry): as the sequence (P10721 whole entry V559D/T670I, the tested form may be a part) above, with D559V, I670T counted along it

inhibition [1]: Active
inhibition [2]: Active
inhibition [4]: Active
inhibition [5]: Active
inhibition [6]: Active
inhibition [7]: Active
Compound: Cc1ccc(NC(=O)c2ccc(CN3CCN(C)CC3)cc2)cc1Nc1nccc(-c2cccnc2)n1 [IMATINIB]
Activity [3]: Active

GI50 [8]: 1010 nM
inhibition [9]: Active
GI50 (BaF3 [10]): 980 nM
inhibition [11]: Active
inhibition [12]: Active
GI50 [13]: 162 nM
GI50 (BaF3 [15]): 490 nM
AUC(0-t) [16]: 510 ng·h/mL
inhibition [17]: Active
inhibition [18]: Active
inhibition [20]: Active
Activity [21]: 0.55%
GI50 (BaF3 [22]): 1670 nM
IC50 [23]: 80 nM
Compound: Cc1ccc(C(=O)N2CCC(Oc3cc(NC(=O)c4ccc(CN5CCN(C)CC5)c(C(F)(F)F)c4)ccc3C)CC2)cn1
Activity [14]: Active
Activity (K562): Active
GI50 [19]: 20 nM
Activity (GIST882): Active
